SUMO1 PPI mod – modulators of SUMO1 protein-protein interactions, primary screen, biochemical, uHTS; Small ubiquitin-related modifier 1 (Homo sapiens), P63165; SUMO1 binding to a labelled peptide, TR-FRET, 1 h; inhibition, % at 20 µM; hit rate 0.33% among 360,000; AID 602429, 2012; in the data active = inhibition above about 37%
LMPTP inh – LMPTP phosphatase inhibitors, primary screen, biochemical, fluorescence intensity, uHTS | hit rate 0.22% among 360,000 | recombinant LMPTP-A, OMFP fluorogenic substrate | inhibition, % at 20 µM;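 active = compounds that cut the enzyme signal by at least half of the control window in the single-dose screen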;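 also: plate controls were DMSO wells with enzyme plus substrate for no effect and substrate without enzyme for full effect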
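Test system: LMPTP-A phosphatase enzyme; input: 0.625 nM LMPTP-A final; reagent: OMFP substrate, 400 µM final; compound dosing: 20 µM single dose, 3% DMSO; incubation: 50 min dark incubation at room temperature; measured by: endpoint fluorescence intensity from OMFP dephosphorylation; measure: % inhibition relative to no-enzyme and uninhibited control wells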
Scp1 inh – Scp-1 phosphatase inhibitors, primary screen, biochemical, colorimetric, uHTS; inhibition, % at 20 µM; hit rate 0.88% among 340,000; Recombinant Scp1, phosphopeptide, malachite green phosphate absorbance; Carboxy-terminal domain RNA polymerase II polypeptide A small phosphatase 1 (Homo …; AID 493091, 2011;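 active = inhibition above about 50% at 20 µM, limit read from the data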;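 also: plate controls were DMSO wells with enzyme for no effect and wells lacking enzyme for full effect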
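Test system – truncated SCP-1 phosphatase (76-261aa) · Reagent – Phosphorylated 17-residue peptide substrate · Incubation – 45 min room-temperature reaction, 5 min colour, 30 min stabiliser · Detection – colorimetric phosphate reagent with accelerator and stabiliser, absorbance at 630 nm · Measure – % inhibition at 20 µM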
DNMT1 inh – human DNMT1 methyltransferase inhibitors, primary screen, biochemical, molecular beacon, fluorescence, HinP1I cleavage, uHTS. DNA (cytosine-5)-methyltransferase 1 (Homo sapiens), P26358. inhibition (reported as % activation of signal), % at 10 µM. hit rate 0.83% among 360,000. AID 588458, 2011; in the data active = inhibition above about 50%
STEP block – STEP phosphatase inhibitors, primary screen, biochemical, fluorescence intensity, uHTS; Tyrosine-protein phosphatase non-receptor type 5 (Homo sapiens), P54829; recombinant STEP, OMFP fluorogenic substrate; inhibition, % at 20 µM; hit rate 0.25% among 360,000; AID 588621, 2011;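 active = inhibition at 20 µM, scaled per plate between control wells, above about 37%, limit read from the data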;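 also: 0% = DMSO with enzyme and substrate and 100% = substrate only without enzyme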
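Test system: STEP tyrosine phosphatase / Reagent: OMFP at 25 µM / Doses: 20 µM, 1% DMSO / Read-out: percent inhibition scaled to no-enzyme and uninhibited-enzyme controls, plate-pattern corrected / Detection: FITC-channel fluorescence of OMFP product / Medium: Bis-Tris buffer pH 6.0, 2.5 mM DTT, 0.005% Tween 20 / Schedule: 20 min at room temperature, dark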
Scp1 confirm – Scp-1 phosphatase inhibitors, retest, confirmation, biochemical, colorimetric, single concentration | inhibition, % at 20 µM | recombinant SCP-1 catalytic domain, phosphate release, malachite green absorbance | shares compounds with Scp1 inh | hit rate 61% among 2,500;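 also: plate controls were DMSO with enzyme for no effect and buffer wells lacking enzyme for full effect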
Scp-1 MG ctr – colorimetric readout interference by compounds, confirmation, artefact control for Scp-1 inhibitor project, biochemical, single concentration. 2,500 tested, under 10 active. apparent inhibition (interference), % at 20 µM. Colorimetric interference counterscreen, malachite green absorbance 630 nm. shares compounds with Scp1 inh. AID 540313, 2011;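 also: compounds added after enzyme reaction finished so only phosphate colour detection is probed; plate controls were DMSO wells with completed Scp-1 reaction for no effect and substrate wells lacking enzyme for full effect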
Scp1 DSF – Scp-1 binding by thermal shift, confirmation, orthogonal assay for Scp-1 inhibitor project, biophysical, differential scanning fluorimetry; Recombinant SCP1, Sypro Orange thermal shift Tm; thermal shift relative to vanadate control, % at 40 µM; hit rate 25% among 1,500; shares compounds with Scp1 inh;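 active = substances whose mean melting-temperature shift, as a percentage of the reference inhibitor's shift, reaches about 5.3%, limit read from the data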;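 also: 0% = Tm of DMSO wells and 100% = Tm with sodium orthovanadate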
DNMT1 confirm – DNMT1 methyltransferase inhibitor retest, confirmation, biochemical, molecular beacon, fluorescence, single concentration | inhibition, % at 10 µM | DNMT1 molecular beacon HinP1I cleavage | shares compounds with DNMT1 inh | hit rate 8% among 2,300 | AID 602385, 2012;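 active = average inhibition of at least 30% in the single-concentration confirmation test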
DNMT1 interf – beacon fluorescence artifact counter-screen | shares compounds with DNMT1 inh | activation (fluorescence interference), % at 10 µM | AID 602387 | DNMT1 molecular beacon spectral interference counterscreen, fluorescence 485/520 | hit rate 1% among 2,300;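 active = activation of at least 30% at 10 µM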;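 also: DNMT1 catalytic domain with a HinP1I cleavage step and a FAM/dabcyl DNA beacon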
* marks the source's active call; other numbers are inactive results; / = not tested or not shown. Compounds with a hit are over-represented: about 1.7% of the library has one in this group of screens.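 The calls were made as follows, unless noted: active = inhibition of at least 30% at 20 µM; inactive = the rest.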

SMILES | SUMO1 PPI mod | LMPTP inh | Scp1 inh | DNMT1 inh | STEP block | Scp1 confirm | Scp-1 MG ctr | Scp1 DSF | DNMT1 confirm | DNMT1 interf
CCN(CC)S(=O)(=O)c1cc(NC(=O)C2CC(=O)N(Cc3ccccc3)C2)ccc1Cl (stereo unspecified) | -21.8 | -6.9 | -12.8 | -3.7 | 4.8 | -21.8 | -17.0 | / | / | /
CCOc1cc(/C=C(\C#N)C(=O)Nc2cccc(C(=O)O)c2)cc(Br)c1OC(=O)c1ccc(OC)cc1 | 14.3 | 0.3 | -3.8 | 11.6 | -5.0 | / | / | / | / | /
COc1ccc(/C=C/C(=O)NCC(=O)N/N=C(/CCC(=O)O)c2ccccc2)cc1 | -7.3 | -0.5 | -2.5 | 1.2 | -2.7 | / | / | / | / | /
O=C(NCCN1CCNC1=O)C1CCC(=O)N(Cc2ccccc2F)C1 (stereo unspecified) | 3.8 | -2.2 | -7.1 | 2.5 | -2.9 | -16.6 | -16.2 | / | / | /
C=CCN(c1ccc(C(=O)Nc2ccc(C)c(C)c2)cc1)S(C)(=O)=O | 0.4 | -0.4 | -6.7 | -0.6 | -3.4 | / | / | / | / | /
C=C(C)CN(CC)C(=O)CC1C(=O)NCCN1C (stereo unspecified) | 0.3 | 1.6 | -3.1 | 3.3 | -1.8 | / | / | / | / | /
CCOc1cc(C2C3=C(CC(C)(C)CC3=O)N(CCOC)C3=C2C(=O)CC(C)(C)C3)ccc1OC | -2.2 | -1.2 | 54.3* | 0.2 | -0.6 | -1.9 | -5.7 | / | / | /
CCc1nc(Nc2ccncc2)c2oc3ccccc3c2n1 | 0.9 | -0.3 | -1.1 | 50.9* | -2.1 | / | / | / | 21.3 | 4.9
CC(C)=CCC/C(C)=C/CC/C(C)=C/CC/C(C)=C/CC1=C(C)C(=O)c2ccccc2C1=O | -8.6 | -0.4 | -1.2 | -4.5 | -0.4 | / | / | / | / | /
O=C(N/N=C1/C(=O)c2cccc3cccc1c23)c1ccc(Cl)cc1 | 71.2* | 94.2* | 95.3* | 96.5* | 98.8* | / | / | / | 0.3 | -6.8
O=C(CSc1nnc(SCc2ccccc2)s1)N/N=C/C=C/c1ccco1 | 12.5 | 37.4 | 83.5* | 97.9* | 4.0 | / | / | / | 12.9 | 0.7
O=C(NC1CC1)C1CCN(S(=O)(=O)c2cc([N+](=O)[O-])ccc2Cl)CC1 | -11.5 | 43.2 | 75.7* | 89.7* | 0.3 | 68.9* | -11.4 | 11.4* | 6.0 | -1.8
Cc1ccc(-n2nc(-c3ccco3)cc2C(=O)O)cc1 | 25.0 | 8.9 | 66.0* | 156.3* | 24.5 | 58.4* | -15.9 | 7.0* | 15.5 | -1.1
CCc1ccc(NC(=O)COC(=O)/C=C/c2ccco2)cc1 | -6.7 | 4.8 | 67.4* | 50.1* | 17.5 | 62.6* | -0.5 | 0.2 | 3.1 | 2.5
COC(=O)C1(C)COP(=O)(NC23CC4CC(CC(C4)C2)C3)OC1 (stereo unspecified) | -9.4 | -0.3 | -0.3 | 4.3 | -0.1 | / | / | / | / | /
CCNc1nc2c(c(=O)n(C)c(=O)n2C)n1CCCc1ccccc1 | 6.6 | -2.4 | -2.0 | 1.9 | -2.8 | / | / | / | / | /

Screening data as filed in PubChem BioAssay.
